Measurements published in ChEMBL document CHEMBL2057168, “(1aR,5aR)1a,3,5,5a-Tetrahydro-1H-2,3-diaza-cyclopropa[a]pentalene-4-carboxylic acid (MK-1903): a potent GPR109a agonist that lowers free fatty acids in humans” (J Med Chem, 2012).

What was measured:
[1] = Apparent half life in human at 150 mg, po BID administered on day 1 followed by 2-day wash out period after which dosing continued up to day 11 measured on day 11; type: ADME, organism-based; details: in vivo, read-out: t1/2(app) (converted)
Method in brief: (§1)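 Double-blind, placebo-controlled, randomized dose-escalation study in healthy male volunteers, six cohorts of eight (six active, two placebo). Oral dose on day 1, two-day washout, then dosing days 4–11; the 200 mg qd cohort was titrated over days 1–4. Venous blood taken predose and at 0.5–12 h on days 1, 4 and 11; plasma drug measured. τ 12 h (bid), 24 h (qd), 8 h (tid), 6 h (qid).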

[2] = Tmax in human at 150 mg, po BID administered on day 1 followed by 2-day wash out period after which dosing continued up to day 11 measured on day 4; type: ADME, organism-based; details: in vivo
Method in brief: (§2)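 Double-blind, placebo-controlled, randomized multiple oral dose study in healthy male volunteers (cohorts of eight; six active, two placebo). Dose given on day 1, then a two-day washout, then dosing days 4–11; for the QD arm, subjects were titrated over days 1–4. Venous plasma sampled predose and 0.5, 1, 1.5, 2, 4, 6, 8, 10, 12 h postdose on days 1, 4 and 11. Tmax reported as median (min–max).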

[3] = Plasma clearance in rhesus monkey; type: ADME, organism-based, Macaca mulatta
Cytochrome P450 2C8 = molecular target: T1, Cytochrome P450 2C8 (Homo sapiens, UniProt P10632); assay: Activity at CYP2C8; type: ADME
T1 sequence (P10632 whole entry): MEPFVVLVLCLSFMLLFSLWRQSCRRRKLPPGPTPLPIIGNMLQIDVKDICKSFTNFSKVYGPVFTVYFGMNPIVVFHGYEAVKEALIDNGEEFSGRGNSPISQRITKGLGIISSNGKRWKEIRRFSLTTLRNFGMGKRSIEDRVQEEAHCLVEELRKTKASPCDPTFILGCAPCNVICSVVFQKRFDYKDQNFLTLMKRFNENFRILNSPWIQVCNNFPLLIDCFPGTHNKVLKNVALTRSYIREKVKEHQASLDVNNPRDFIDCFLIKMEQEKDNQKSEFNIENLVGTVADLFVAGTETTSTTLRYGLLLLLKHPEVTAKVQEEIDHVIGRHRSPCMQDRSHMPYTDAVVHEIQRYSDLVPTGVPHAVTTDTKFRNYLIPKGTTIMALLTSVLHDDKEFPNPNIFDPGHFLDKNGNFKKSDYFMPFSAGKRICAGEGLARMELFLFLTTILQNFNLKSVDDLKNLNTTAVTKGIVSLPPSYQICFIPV

[4] = Cmin in human at 150 mg, po TID administered on day 1 followed by 2-days wash out period after which dosing continued up to day 11 measured on day 4 at 8 hrs; type: ADME, organism-based; details: in vivo, read-out: Cmin
Method in brief: (§3)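 Healthy male volunteers took part in a double-blind, randomized, placebo-controlled dose-escalation study, with cohorts of 8 (6 on drug, 2 on placebo). Each subject got an oral dose on day 1, then a 2-day washout, then dosing on days 4–11. The 200 mg qd group was titrated over days 1–4. Venous plasma was sampled predose and 0.5–12 h postdose on days 1, 4 and 11, and predose on days 5–10 for troughs.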

[5] = Tmax in human at 100 mg, po BID administered on day 1 followed by 2-day wash out period after which dosing continued up to day 11 measured on day 4; type: ADME, organism-based; details: in vivo; method in brief: as §2
Mus musculus = assay: Dose normalized Cmax in po dosed mouse; type: ADME, organism-based; details: in vivo
[6] = Tmax in human at 150 mg, po BID administered on day 1 followed by 2-day wash out period after which dosing continued up to day 11 measured on day 1; type: ADME, organism-based; details: in vivo; method in brief: as §2
[7] = Cmin in human at 175 mg, po QID administered on day 1 followed by 2-days wash out period after which dosing continued up to day 11 measured on day 4 at 6 hrs; type: ADME, organism-based; details: in vivo, read-out: Cmin; method in brief: as §3
[8] = Oral bioavailability in Sprague-Dawley rat at 10 mg/kg; type: ADME, organism-based; details: in vivo
Method in brief: (§4)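 Male Sprague-Dawley rats were dosed at 10 mg/kg po or 2 mg/kg iv in 80% PEG400/20% phosphate-buffered saline, fasted overnight before the oral dose. Jugular blood was sampled serially from 0.25 to 21 h over 24 h, and heparinized plasma was prepared. Drug was assayed by HPLC/MS/MS (quantitation range 1–2000 ng/mL).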

Homo sapiens = assay: Antidyslipidemic activity in dyslipidemia patient assessed as change in triglyceride level at 150 mg administered TID during four week study relative to control; type: functional
[9] = Cmax in human at titreated po dose administered from day 1 to 4 followed by 200 mg, po QD administered up to day 11 measured on day 4; type: ADME, organism-based; set-up: dose 200 mg, route oral; details: in vivo; method in brief: as §3
[10] = Tmax in human at titreated po dose administered from day 1 to 4 followed by 200 mg, po QD administered up to day 11 measured on day 4; type: ADME, organism-based; details: in vivo; method in brief: as §2
[11] = AUC (0 to 12 hrs) in human at 50 mg, po BID administered on day 1 followed by 2-day wash out period after which dosing continued up to day 11 measured on day 11; type: ADME, organism-based; set-up: dose 50 mg, time < 12 hr, route oral; details: plasma; method in brief: as §1
Canis familiaris = assay: Dose normalized AUC in po dosed dog; type: ADME, organism-based, Canis lupus familiaris; details: in vivo
Rattus norvegicus [12] = assay: Antidyslipedic activity in fasted Sprague-Dawley rat assessed as decrease in free fatty acid level at 0.1 to 30 mg/kg, po by NEFA C-free fatty acid assay; type: functional; set-up: scale not given: the % may be the effect or the level left; details: dose mg/kg 0.1-30
Method in brief: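 Male Sprague-Dawley rats fasted, compound by oral gavage, serial plasma sampling after dosing for free fatty acids over a time course; vehicle-dosed control group.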

[13] = AUC (0 to 8 hrs) in human at 150 mg, po TID administered on day 1 followed by 2-days wash out period after which dosing continued up to day 11 measured on day 11; type: ADME, organism-based; set-up: time < 8 hr, dose 150 mg, route oral; details: plasma; method in brief: as §1
[14] = AUC (0 to 6 hrs) in human at 175 mg, po QID administered on day 1 followed by 2-days wash out period after which dosing continued up to day 11 measured on day 4; type: ADME, organism-based; set-up: time < 6 hr, dose 175 mg, route oral; details: plasma; method in brief: as §1
[15] = Cmin in human at 150 mg, po BID administered on day 1 followed by 2-day wash out period after which dosing continued up to day 11 measured on day 4 at 12 hrs; type: ADME, organism-based; details: in vivo, read-out: Cmin; method in brief: as §3
[16] = AUC (0 to 12 hrs) in human at 50 mg, po BID administered on day 1 followed by 2-day wash out period after which dosing continued up to day 11 measured on day 1; type: ADME, organism-based; set-up: dose 50 mg, time < 12 hr, route oral; details: plasma; method in brief: as §1
Rattus norvegicus [17] = assay: Dose normalized Cmax in Sprague-Dawley rat at 10 mg/kg, po; type: ADME, organism-based; set-up: dose 10 mg/kg, route oral; details: in vivo; method in brief: as §4
[18] = Volume of distribution in dog; type: ADME, organism-based, Canis lupus familiaris; details: in vivo
[19] = Tmax in human at 50 mg, po BID administered on day 1 followed by 2-day wash out period after which dosing continued up to day 11 measured on day 11; type: ADME, organism-based; details: in vivo; method in brief: as §2
[20] = Cmax in human at 175 mg, po QID administered on day 1 followed by 2-days wash out period after which dosing continued up to day 11 measured on day 11; type: ADME, organism-based; set-up: dose 175 mg, route oral; details: in vivo; method in brief: as §3

O=C(O)c1n[nH]c2c1C[C@H]1C[C@@H]21
half-life [1]: 8.9 h
Tmax [2]: 1.5 h
clearance [3]: 5.1 mL/min/kg
Activity (Cytochrome P450 2C8): Not Active
concentration at 8 h [4]: 0.583 nM
Tmax [5]: 1 h
Cmax/dose (Mus musculus): 3.5 µM·kg/mg
Tmax [6]: 1.25 h
concentration at 6 h [7]: 2.92 nM
bioavailability [8]: 83%
Activity (Homo sapiens): -10.3%
Cmax [9]: 56.3 nM
Tmax [10]: 1.5 h
AUC at 12 h [11]: 0.0254 µM·h
AUC/dose (Canis familiaris): 33.3 µM·kg·h/mg
Activity (Rattus norvegicus [12]): 90%
AUC at 8 h [13]: 0.0879 µM·h
AUC at 6 h [14]: 0.113 µM·h
concentration at 12 h [15]: 0.241 nM
AUC at 12 h [16]: 0.0294 µM·h
Cmax/dose (Rattus norvegicus [17]): 3.7 µM·kg/mg
Vd [18]: 0.41 L/kg
Tmax [19]: 0.5 h
Cmax [20]: 56 nM
